≈ marks a conversion by molar mass, not a printed value.
What was measured:
HT-29 = experiment: Cytotoxicity against human HT29 cells after 72 hrs by MTT assay; format: cell-based; conditions: Homo sapiens, HT-29, 72 h; read-out: IC50
How it was run: (§1)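 MTT assay. Cells seeded at 5000-10 000 per well and incubated at 37 °C in CO₂ with compound at 1-100 µg/mL in triplicate wells for 72 h, then MTT added. Absorbance read at 540 nm; % cytotoxicity = 100 × (1 − treated/control). IC50 obtained by nonlinear regression; NA means IC50 above 100 µg/mL.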

DU-145 = experiment: Cytotoxicity against human DU145 cells after 72 hrs by MTT assay; format: cell-based; conditions: Homo sapiens, DU-145, 72 h; read-out: IC50; how it was run: as §1
KB = experiment: Cytotoxicity against human KB cells after 72 hrs by MTT assay; format: cell-based; how it was run: as §1
L132 = experiment: Cytotoxicity against human L132 cells after 72 hrs by MTT assay; format: cell-based; how it was run: as §1
MIA PaCa-2 = experiment: Cytotoxicity against human MiaPaCa2 cells after 72 hrs by MTT assay; format: cell-based; conditions: Homo sapiens, MIA PaCa-2, 72 h; read-out: IC50; how it was run: as §1
[1] = Cytotoxicity against human Hep2 cells after 72 hrs by MTT assay; format: cell-based, HEp-2; how it was run: as §1
[2] = Cytotoxicity against human PA1 cells after 72 hrs by MTT assay; format: cell-based, PA-1; how it was run: as §1
[3] = Cytotoxicity against human ECV304 cells after 72 hrs by MTT assay; format: cell-based, ECV-304; how it was run: as §1
HEK293 = experiment: Cytotoxicity against human HEK293 cells after 72 hrs by MTT assay; format: cell-based; conditions: Homo sapiens, HEK293, 72 h; read-out: IC50; how it was run: as §1
[4] = Homo sapiens, KB, 72 h, read-out: IC50
[5] = Homo sapiens, L132, 72 h, read-out: IC50
[6] = Homo sapiens, HEp-2, 72 h, read-out: IC50
[7] = Homo sapiens, PA-1, 72 h, read-out: IC50
[8] = Homo sapiens, ECV-304, 72 h, read-out: IC50

| SMILES | IC50 (HT-29) [µg/mL] | IC50 (DU-145) [µg/mL] | IC50 (KB; [4]) [µg/mL] | IC50 (L132; [5]) [µg/mL] | IC50 (MIA PaCa-2) [µg/mL] | IC50 [1, 6] [µg/mL] | IC50 [2, 7] [µg/mL] | IC50 [3, 8] [µg/mL] | IC50 (HEK293) [µg/mL] | IC50 (KB; kb) [µg/mL] | IC50 (L132; l132) [µg/mL] | IC50 ([1]; hep-2) [µg/mL] | IC50 ([2]; pa-1) [µg/mL] | IC50 ([3]; ecv-304) [µg/mL] |
| --- | --- | --- | --- | --- | --- | --- | --- | --- | --- | --- | --- | --- | --- | --- |
| COC(=O)c1cc(C2=C(c3cc(OC)c(OC)c(OC)c3)C(=O)CC2O[Si](C)(C)C(C)(C)C)ccc1OC (centres undefined) | > 100 | > 100 | > 100 | > 100 | > 100 | > 100 | > 100 | > 100 | > 100 |  |  |  |  |  |
| COc1ccc(OC)c(C2=C(c3cc(OC)c(OC)c(OC)c3)/C(=N\O)CC2O[Si](C)(C)C(C)(C)C)c1 (centres undefined) | 50 (≈ 94.4 µM) | > 100 | > 100 | > 100 | 1 (≈ 1.89 µM) | 7 (≈ 13.2 µM) | 8.5 (≈ 16 µM) | 6 (≈ 11.3 µM) | 7 (≈ 13.2 µM) |  |  |  |  |  |
| COc1ccc(C2=C(c3cc(OC)c(OC)c(OC)c3)/C(=N\O)C(O)C2)cc1O (centres undefined) | 69 (≈ 172 µM) | 10 (≈ 24.9 µM) | 90 (≈ 224 µM) | 81 (≈ 202 µM) | > 100 | 20 (≈ 49.8 µM) | 26 (≈ 64.8 µM) | > 100 | > 100 |  |  |  |  |  |
| COc1ccc(OC)c(C2=C(c3cc(OC)c(OC)c(OC)c3)C(=O)CC2O[Si](C)(C)C(C)(C)C)c1 (centres undefined) | 5 (≈ 9.71 µM) | 100 (≈ 194 µM) | 10 (≈ 19.4 µM) | 100 (≈ 194 µM) | > 100 | 19 (≈ 36.9 µM) | 17 (≈ 33 µM) | 6.5 (≈ 12.6 µM) | 9.5 (≈ 18.5 µM) |  |  |  |  |  |
| COc1ccc(C2=C(c3cc(OC)c(OC)c(OC)c3)C(=O)CC2O[Si](C)(C)C(C)(C)C)cc1O (centres undefined) | 38 (≈ 75.9 µM) | 75 (≈ 150 µM) | 6.5 (≈ 13 µM) | < 1 | 55 (≈ 110 µM) | 14.5 (≈ 29 µM) | 14 (≈ 28 µM) | 30 (≈ 59.9 µM) | 42 (≈ 83.9 µM) |  |  |  |  |  |
| COc1cc(C2=C(c3cc(C)c(OC)c(C)c3)C(O)CC2=O)cc(OC)c1OC (centres undefined) | > 100 | > 100 | > 100 | > 100 | > 100 | > 100 | > 100 | > 100 | > 100 |  |  |  |  |  |
| COc1ccc(OC)c(C2=C(c3cc(OC)c(OC)c(OC)c3)C(=O)CC2O)c1 (centres undefined) | > 100 | > 100 | > 100 | > 100 | > 100 | > 100 | > 100 | > 100 | > 100 |  |  |  |  |  |
| O/N=C1/CC(O)C(c2ccccc2)=C1c1ccccc1 (centres undefined) | > 100 | > 100 | > 100 | > 100 | > 100 | > 100 | > 100 | > 100 | > 100 |  |  |  |  |  |
| C=CCOc1cc(C2=C(c3cc(OC)c(OC)c(OC)c3)/C(=N\O)C(O)C2)ccc1OC (centres undefined) | > 100 | > 100 | > 100 | > 100 | > 100 | > 100 | > 100 | > 100 | > 100 |  |  |  |  |  |
| COc1ccc(C2=C(c3cc(OC)c(OC)c(OC)c3)CC(O)C2=O)cc1[N+](=O)[O-] (centres undefined) | > 100 | > 100 | > 100 | > 100 | > 100 | > 100 | > 100 | > 100 | > 100 |  |  |  |  |  |
| COc1ccc(C2=C(c3cc(OC)c(OC)c(OC)c3)CC(O[Si](C)(C)C(C)(C)C)C2=O)cc1[N+](=O)[O-] (centres undefined) | > 100 | > 100 | > 100 | > 100 | > 100 | > 100 | > 100 | > 100 | > 100 |  |  |  |  |  |
| COCOc1cc(C2=C(c3cc(OC)c(OC)c(OC)c3)C(=O)CC2O[Si](C)(C)C(C)(C)C)ccc1OC (centres undefined) | 43 (≈ 78.9 µM) | 34 (≈ 62.4 µM) | 33 (≈ 60.6 µM) | 32 (≈ 58.7 µM) | 50 (≈ 91.8 µM) | 12 (≈ 22 µM) | 13.5 (≈ 24.8 µM) | 40 (≈ 73.4 µM) | > 100 |  |  |  |  |  |
| COc1ccc(C2=C(c3cc(OC)c(OC)c(OC)c3)C(=O)CC2O)cc1O (centres undefined) | < 1 | 8 (≈ 20.7 µM) | < 1 | < 1 | > 100 | < 1 | < 1 | > 100 | > 100 |  |  |  |  |  |
| COc1ccc(C2=C(c3cc(OC)c(OC)c(OC)c3)/C(=N\O)C(O)C2)cc1F (centres undefined) | < 1 | 10 (≈ 24.8 µM) | < 1 | < 1 | 94 (≈ 233 µM) | < 1 | > 100 | 43 (≈ 107 µM) | > 100 |  |  |  |  |  |
| COc1ccc(C2=C(c3cc(OC)c(OC)c(OC)c3)/C(=N\O)C(O)C2)cc1OC(C)C (centres undefined) | 69 (≈ 156 µM) | 81 (≈ 183 µM) | 95 (≈ 214 µM) | 75 (≈ 169 µM) | 98 (≈ 221 µM) | 40 (≈ 90.2 µM) | 61 (≈ 138 µM) | 96 (≈ 216 µM) | 36.8 (≈ 82.9 µM) |  |  |  |  |  |
| COc1cc(C2=C(c3ccc(SC)cc3)CC(O)/C2=N/O)cc(OC)c1OC (centres undefined) | 36 (≈ 89.7 µM) | 2.5 (≈ 6.23 µM) | 15 (≈ 37.4 µM) | > 100 | 40 (≈ 99.6 µM) | < 1 | 25.3 (≈ 63 µM) | 57 (≈ 142 µM) | 27 (≈ 67.3 µM) |  |  |  |  |  |
| COc1ccc(C2=C(c3cc(OC)c(OC)c(OC)c3)C(=O)C(OC(C)=O)C2)cc1F (centres undefined) | < 1 | 16 (≈ 37.2 µM) | 33 (≈ 76.7 µM) | < 1 | 39.5 (≈ 91.8 µM) | < 1 | > 100 | 41 (≈ 95.3 µM) | 59 (≈ 137 µM) |  |  |  |  |  |
| COc1ccc(C2=C(c3cc(OC)c(OC)c(OC)c3)C(=O)C(OC(C)=O)C2)cc1Cl (centres undefined) | < 1 | 64 (≈ 143 µM) | 64 (≈ 143 µM) | < 1 | 24 (≈ 53.7 µM) | < 1 | > 100 | 3.5 (≈ 7.83 µM) | 60 (≈ 134 µM) |  |  |  |  |  |
| COc1ccc(C2=C(c3cc(OC)c(OC)c(OC)c3)C(=O)C(O)C2)cc1NC(=O)c1ccccc1 (centres undefined) | > 100 | > 100 | > 100 | > 100 | > 100 | > 100 | > 100 | > 100 | > 100 |  |  |  |  |  |
| COc1ccc(C2=C(c3cc(OC)c(OC)c(OC)c3)C(=O)CC2O[Si](C)(C)C(C)(C)C)cc1OC (centres undefined) | > 100 | > 100 | > 100 | > 100 | > 100 | > 100 | > 100 | > 100 | > 100 |  |  |  |  |  |
| COc1ccc(C2=C(c3cc(OC)c(OC)c(OC)c3)/C(=N\O)CC2OC(C)=O)cc1 (stereo in doubt; 40) | < 1 | 21 (≈ 49.1 µM) |  |  | < 1 |  |  |  | 22 (≈ 51.5 µM) | < 1 | < 1 | < 1 | < 1 | 60 (≈ 140 µM) |

Source: ChEMBL document CHEMBL1143007, “Synthesis and evaluation of 4/5-hydroxy-2,3-diaryl(substituted)-cyclopent-2-en-1-ones as cis-restricted analogues of combretastatin A-4 as novel anticancer agents” (J Med Chem, 2007)
